Experimental data collected from several papers.
Lines come from different studies, so protocols differ.
Target: Serine/threonine-protein kinase PLK3 (PLK3, Homo sapiens, UniProt Q9H4B4)

COc1ncccc1-c1cnn2ccc(N3CCN(C(=O)OC(C)C)CC3)nc12 gave a remaining binding of 100% (binding; competition with immobilised ligand; 1 µM).
The remaining binding of Nc1ncc(-c2nc(N3CCOCC3)nc(N3CCOCC3)n2)c(C(F)F)n1 is reported as 83% (binding; competition with immobilised ligand; 10 µM).
O=c1[nH]c2ccccc2n1C1CCN(Cc2ccc(-c3[nH]c4cc5ncnc5cc4nc3-c3ccccc3)cc2)CC1 gave a remaining signal of 99.1% (cell-free assay; 0.5 µM).
COc1cc(Nc2ncc(F)c(Nc3ccc4c(n3)NC(=O)C(C)(C)O4)n2)cc(OC)c1OC gave an inhibition of 100% (binding; 10 µM).
For Cn1cc(-c2cc(F)cc(N3CCn4c(cc5c4CCCC5)C3=O)c2CO)cc(Nc2ccc(N3CCN(C4COC4)CC3)cn2)c1=O, the inhibition was 10% (enzyme activity; inhibitor; 0.1 µM).
CC(C)(C)c1cc(C=C(C#N)C#N)cc(Br)c1O has a remaining activity of 94.6% (enzyme activity; inhibitor; 0.5 µM).
The remaining binding of N#CC1(c2ccccn2)CCN(Cc2cc(C(=O)O)c(=O)n3ccccc23)CC1 is reported as 85% (cell-free assay; competition with immobilised ligand; 1 µM).
For Cc1nn(C)cc1-c1nc2c(N3CCN(Cc4ccc(Cl)cc4)CC3)c(Cl)cnc2[nH]1, the remaining binding was 88% (binding; competition with immobilised ligand; 1 µM).
With Cn1cncc1[C@@](O)(COc1ccc(C#N)cc1-c1ccc(OC(F)(F)F)cc1)c1ccc(C#N)cc1 the remaining binding was 88% (cell-free assay; competition with immobilised ligand; 1 µM).
Cn1cc(-c2cccc(N3CCc4c(sc5c4CC(C)(C)C5)C3=O)c2CO)cc(Nc2ccncn2)c1=O gave an inhibition of -15% (enzyme activity; inhibitor; 1 µM).
